Screens: PubChem BioAssay, several laboratories
PolyA inh – blocks polyadenylation in yeast reporter cells. activity score, % at 12 µM. S. cerevisiae SKY197-pL101 polyadenylation reporter, beta-gal luminescence; efflux-impaired pdr1/pdr3 knockout yeast; score 100 = 6 SD above DMSO. 0.02% of 300,000 active. AID 1875;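 active means lowest replicate activity score at least 50, where 100 means six control SD above control mean; inconclusive means lowest score under 50 but half or more replicates reach 50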;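 further: yeast exposed to compound for 9 h at 30 °C; higher score means more reporter readthrough which indicates perturbed polyadenylation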
NALP1 inh – NALP1 inhibition | inhibition, % at 10 µM | AID 2071 | S. cerevisiae NALP1/ASC/caspase-1 growth, X-gal OD620, 72 h | 0.61% of 280,000 active; in the data active means inhibition mostly above about 24%, no sharp cut-off; inactive means mostly below about 32%
Arr AP2 block – human beta-arrestin and AP2 interaction inhibition; FITC-arrestin peptide / GST-AP2 beads, flow cytometry; AP2 beta2 appendage carries R879A mutation; inhibition, % at 10 µM; 0.31% of 340,000 active; AID 504490;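 active means inhibition above a set limit, near 3 SD of compounds lacking own fluorescence, cut at about 54% in these data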;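 further: plate controls were DMSO wells for no effect and 5 µM unlabelled arrestin peptide for full effect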
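System: GST-AP2 R879A glutathione beads | Also added: FITC-arrestin peptide, 50 nM | Times: 12 min plus 1 h, RT | Signal: Bead flow cytometry, FITC channel | Buffer or medium: PBS with 0.05% Tween 20 and 0.1% BSA | Read-out basis: Percent drop in bead-associated FITC signal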
ALR inh – blocks human ALR sulfhydryl oxidase activity. P55789. purified ALR, DTT oxidation, H2O2 HRP-luminol luminescence. inhibition, % (concentration not given with the values). 3.8% of 290,000 active. AID 485317;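 active means mean replicate inhibition above about 79%, with every replicate also reaching it, limit read from the data; inconclusive means only one of the two criteria met; inactive means mean below limit and not every replicate reaching it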
Target sequence (P55789 whole entry, looked up): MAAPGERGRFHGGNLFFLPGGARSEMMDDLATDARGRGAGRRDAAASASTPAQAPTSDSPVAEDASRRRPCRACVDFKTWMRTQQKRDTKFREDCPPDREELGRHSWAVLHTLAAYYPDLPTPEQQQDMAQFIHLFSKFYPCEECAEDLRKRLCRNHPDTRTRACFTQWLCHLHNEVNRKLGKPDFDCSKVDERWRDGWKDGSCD
Pemphigus Ab inh – blocks pemphigus antibody binding to human desmoglein-3; binding (percent of control), % at 10 µM; P32926; DSG3-coupled beads, scFv-anti-DSG3-GFP binding, flow cytometry; active compounds read low; 0.48% of 310,000 active; AID 588358;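 active means binding more than 3 SD below its plate's average and above zero; inconclusive means below that plate limit but binding exactly zero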;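 further: hits lower antibody fragment binding to DSG3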
NLRP3 yeast inh – blocks the NALP3 inflammasome reconstituted in yeast. Yeast reconstituted NLRP3/ASC/caspase-1, beta-gal luminescence, 24 h. inhibition, % at 10 µM. 0.39% of 330,000 active;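 active means inhibition of 50% or more; inactive means inhibition below 50%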;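 further: plate controls were induced DMSO wells for no effect and uninduced yeast grown without galactose for full effect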
Arr-AP2 CP1 – human beta-arrestin and AP2 interaction inhibition, cherry pick; shares compounds with Arr AP2 block; GST-AP2 beads, FITC arrestin peptide binding, flow cytometry; GST-fused beta2-adaptin appendage, R879A mutant; inhibition, % at 10 µM; 2% of 1,300 active;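 active means inhibition above a set limit, roughly 3 SD of non-fluorescent compound noise, cut at about 38% in these data; inactive means inhibition at or below that limit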;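 further: loss of bead fluorescence from 50 nM FITC arrestin peptide bound to appendage; 0% = negative control wells and 100% = excess unlabelled arrestin peptide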
GST GSH counter – disrupts GST binding to glutathione beads, arrestin-AP2 artifact. shares compounds with Arr AP2 block. GST-fluorescein binding to GSH beads, fluorescence, counter-screen. inhibition, % at 10 µM. 2% of 1,300 active. AID 588338;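 active means inhibition above 50%, about 3 SD of the inhibition seen with non-fluorescent compounds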;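 further: fluorescein maleimide labelled GST captured on 4 micron glutathione beads; higher means more loss of bead fluorescence from quenching or blocked binding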
Numbers without * were called inactive; ? = inconclusive; . = not tested or not shown. In the library only some 4.6% were active in any assay of this set; here they are far more common.

SMILES | PolyA inh | NALP1 inh | Arr AP2 block | ALR inh | Pemphigus Ab inh | NLRP3 yeast inh | Arr-AP2 CP1 | GST GSH counter
FC(F)(F)c1ccc(Cl)c(-n2c(-c3cc(-c4ccco4)[nH]n3)n[nH]c2=S)c1 | 8 | . | -31 | 45 | 111 | -10 | . | .
Cc1cccc(C(=O)OCC(=O)c2c(N)n(CC(C)C)c(=O)n(C)c2=O)c1O | 14 | . | -10 | -1 | 98 | 18 | -8 | -5
O=C(Nc1ccccc1)Nc1cnccn1 | 17 | 11 | 40 | 4 | 97 | 9 | -5 | -7
Cc1cc(NC(=O)c2sccc2C)n(-c2nc3ccccc3[nH]2)n1 | -22 | 3 | 8 | -7 | 98 | 16 | -6 | 1
O=C(NCc1ccc(Cl)cc1)C1CCN(S(=O)(=O)c2cccc3nonc23)CC1 | 27 | 16 | 109* | 3 | . | 0 | 23 | 52*
COc1ccccc1OCCC(=O)OCC(=O)Nc1ccc(Br)cc1 | 9 | 26 | 4 | -7 | 98 | 3 | . | .
CC(C)CN1CCC(=O)N(CCOc2ccccc2)CC1 | 14 | 16 | 57* | -6 | 103 | 16 | 9 | -1
CCOC(=O)C1=C(COC(=O)Cc2ccc(Cl)cc2)NC(=O)NC1C (stereo unspecified) | . | . | 4 | -9 | . | 14 | 9 | 1
Cc1cc(OC(C)C(=O)NCC2CCC(C(=O)O)CC2)c2c(C)cc(=O)oc2c1 (stereo unspecified) | -30 | 2 | 16 | -4 | 95 | 11 | . | .
C=CCNc1nc(C(=O)OC(C)C(=O)c2ccc(C)cc2)cs1 (stereo unspecified) | . | . | 57* | -7 | 104 | 10 | -10 | -4
Cc1cc(=O)oc2cc(OCC(=O)Nc3c(C)n(C)n(-c4ccccc4)c3=O)c(Cl)cc12 | . | . | -8 | . | 101 | 6 | . | .
CN(CCNC(=O)C1(O)c2ccccc2NC(=O)N1c1ccccc1)Cc1ccccc1 (stereo unspecified) | . | 5 | -4 | -5 | 99 | 6 | . | .
COc1ccc(NC(=O)Nc2cnccn2)cc1OC | -16 | 17 | -9 | -26 | 112 | 11 | -3 | 8
CCCCCCCCC(=O)c1c(OC)oc(C=O)cc1=O | . | . | . | . | 106 | . | . | .
CC/C(=N\NC(=S)NC(C)C)c1ccc(OC)c(OC)c1 | -20 | -14 | 56* | 18 | . | 17 | 2 | -3
Cn1c(N)c(C(=O)CSc2nnc(NC3CCCCC3)s2)c(=O)n(C)c1=O | . | . | 0 | . | 105 | 11 | . | .
COc1cc(NC(=O)COc2ccccc2)c(OC)cc1NC(C)=O | 2 | -8 | 60* | . | 108 | 5 | -1 | -10
COc1ccc(C(=O)NC(=S)Nc2ccc(S(=O)(=O)Nc3cc(OC)nc(OC)n3)cc2)cc1 | 17 | -21 | 56* | 32 | . | 15 | -2 | -3
O=C(Nc1cc([N+](=O)[O-])ccc1Cl)c1ccc2c(c1)OCO2 | -6 | -6 | 89* | 1 | 82 | -3 | -10 | 3
CCN(CC)S(=O)(=O)c1cc(NC(=O)CCNC(=O)c2ccco2)ccc1C | 5 | 24 | 19 | 2 | . | -7 | . | .
COc1cccc(NC(=O)c2cc(-c3ccc(C)o3)nc3ccccc23)c1 | -10 | 3 | 54* | -3 | 97 | 9 | -6 | 9
O=c1c2ccccc2nc(SCc2ccccc2)n1Cc1ccco1 | -22 | 3 | -4 | 0 | . | 24 | . | .
CC(C)(C)c1ccc(C(=O)Nn2c(CCC(=O)O)ccc2-c2cccs2)cc1 | 5 | 26 | 23 | 33 | 100 | 5 | . | .
c1ccn2cc(-c3ccc4c(c3)OCCO4)nc2c1 | 19 | 21 | 58* | 11 | 111 | 21 | -5 | -4
CCNC(=S)NNc1nc(N2CCOCC2)nc(N2CCOCC2)n1 | 4 | -3 | 1 | -10 | 100 | 9 | . | .
SMILES | PolyA inh | NALP1 inh | Arr AP2 block | ALR inh | Pemphigus Ab inh | NLRP3 yeast inh | Arr-AP2 CP1 | GST GSH counter
CC(=O)N/N=C\c1cccc(OC/C=C/c2ccccc2)c1 | . | 2 | 58* | -10 | 104 | 24 | -16 | 0
Cc1nn(C2CCS(=O)(=O)C2)c2nc(C3CC3)cc(C(=O)Nc3ccc(C(N)=O)cc3)c12 (stereo unspecified) | . | . | 3 | . | 104 | 5 | . | .
O=C(CCn1c(=O)[nH]c2ccccc2c1=O)Nc1ccccc1 | 5 | 8 | -14 | 1 | . | -8 | -15 | -7
CCN(CC)S(=O)(=O)c1cccc(C(=O)N/N=C/c2cc(OC)c(O)c(OC)c2)c1 | -13 | 20 | 60* | 99* | 99 | -1 | -3 | 1
CN(c1ccccc1)c1nc(N)c(C#N)c(CC#N)c1C#N | -19 | 32 | 62* | 27 | 97 | 4 | -11 | -3
O=C(Nc1ccccc1)c1ccc(-c2ccc(F)cc2)s1 | 8 | 3 | 55* | -22 | 99 | -18 | 10 | -8
CCOc1ccccc1OCCC(=O)Nc1ccc2c(c1)OCO2 | . | . | 2 | -5 | 121 | 28 | -3 | -1
CCOc1cc(C(=O)Nc2cc3c(cc2N2CCCC2)n(C)c(=O)n3C)cc(OCC)c1OCC | 11 | 24 | 15 | -4 | 105 | -3 | 5 | 3
CCOC(=O)C1CCN(c2cc3c(cc2NC(=O)c2ccccc2Br)n(C)c(=O)n3C)CC1 | 8 | 12 | 34 | -10 | 100 | -4 | 8 | -2
COc1ccc(CCN(Cc2cc3cccc(C)c3[nH]c2=O)C(=O)NC2CCCCC2)cc1OC | -15 | 0 | 9 | -7 | 98 | 13 | -2 | -5
CCOC(=O)C1=C(COC(=O)Cc2ccccc2)NC(=O)NC1C (stereo unspecified) | 17 | 11 | 9 | -3 | 101 | 7 | 20 | -8
CCCCC/C(=N\NC(=O)CCC(=O)NCc1ccccc1)c1ccccc1 | -5 | 26 | 16 | 1 | 76 | 1 | . | .
CC(C)COc1ccc(C(=O)NC(=S)Nc2ccc(CN3CCOCC3)cc2)cc1 | -36 | 28 | 103* | -4 | 83 | 16 | 13 | 36
COCCNc1nnc(SCC(=O)NC(=O)c2ccccc2OC)s1 | -3 | 13 | 1 | 0 | 97 | 13 | . | .
CSc1ccccc1C(=O)C1CCCN(C(=O)c2cccc(Cn3cccn3)c2)C1 (stereo unspecified) | . | . | . | . | 97 | . | . | .
Cc1ccc2cc(CN(CC3CCCO3)C(=O)NC3CCCCC3)c(=O)[nH]c2c1C (stereo unspecified) | 0 | 3 | 12 | 0 | 101 | 5 | -2 | -4
COc1ccc(NC(=O)/C(=C\c2cc(OC)c(OC)cc2[N+](=O)[O-])NC(=O)c2ccccc2)cc1 | 4 | 0 | 60* | -9 | 106 | -11 | 0 | -10
O=C(COC(=O)c1ccc(Cl)nc1)NNC(=O)c1ccc(Br)cc1 | . | . | -19 | -1 | . | 21 | . | .
